Test results reported in PMC2900633 (Bioorganic & medicinal chemistry, 2008).

Experiments:
[1] = system: LNCaP cells; test: MTT assay, LNCaP cells; assay type: cell-based; details: 24 h, ±10 μM
[2] = system: Jurkat, PC3 and LNCaP cells; test: MTT assay, statements over all three cell lines; assay type: cell-based
[3] = system: PC3 cells; test: Endogenous PS exposure, Annexin V-FITC flow cytometry; assay type: cell-based; details: scramblase 100 μM, 37°C, 2 hours, background value 2 %
Procedure, shortened: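 PC3 cells were grown in Ham's F-12K with 10% FBS at 37°C, 5% CO2. At 90% confluency they were PBS-washed, trypsinised and resuspended in TES buffer at 1 × 10^5 cells/mL. Test compound (100 μM, from DMSO stock) was added for 2 h at 37°C. Cells were then stained in binding buffer with Annexin V-FITC plus 7AAD (500 ng/mL) for 15 min at 37°C. Flow cytometry excluded 7AAD-positive cells. Three independent experiments were run.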

[4] = system: erythrocytes; details: raised from 1 %, previous work, ref 8f; cited from earlier work

SMILES: Cc1ccc(S(=O)(=O)NCCN(CCNC(=O)[C@H](N)Cc2ccccc2)CCNS(=O)(=O)c2ccc(C)cc2)cc1.Cl [scramblase 15]
- LD50, LNCaP cells [1]: 40 µM
- LD50 (effect on mitochondrial reductase activity) [2]: > 15 µM

SMILES: Cc1ccc(S(=O)(=O)NCCN(CCNCc2ccccc2)CCNS(=O)(=O)c2ccc(C)cc2)cc1 [scramblase 16]
- LD50, LNCaP cells [1]: 40 µM
- LD50 (effect on mitochondrial reductase activity) [2]: > 15 µM

SMILES: Cc1ccc(S(=O)(=O)NCCN(CCNC(=O)Nc2ccc(C(C)C)cc2)CCNS(=O)(=O)c2ccc(C)cc2)cc1 [scramblase 9]
- fraction of Annexin-stained cells [3]: < 5%

SMILES: Cc1ccc(S(=O)(=O)NCCN(CCNC(=O)Nc2ccc(C(F)(F)F)cc2)CCNS(=O)(=O)c2ccc(C)cc2)cc1 [scramblase 5]
- fraction of Annexin-stained cells [3]: 10%

SMILES: Cc1ccc(S(=O)(=O)NCCN(CCNC(=S)Nc2ccc(Cl)cc2)CCNS(=O)(=O)c2ccc(C)cc2)cc1 [scramblase 14]
- LD50, LNCaP cells [1]: 15 µM
- LD50 (effect on mitochondrial reductase activity) [2]: > 15 µM

SMILES: Cc1ccc(S(=O)(=O)NCCN(CCNC(=O)Nc2ccc([N+](=O)[O-])cc2)CCNS(=O)(=O)c2ccc(C)cc2)cc1 [scramblase 2]
- fraction of Annexin-stained cells [3]: < 5%
- fraction of Annexin-stained cells, erythrocytes [4]: 34%
